Measured values published in ChEMBL document CHEMBL3525985, “Regiospecificity and stereospecificity of human UDP-glucuronosyltransferases in the glucuronidation of estriol, 16-epiestriol, 17-epiestriol, and 13-epiestradiol” (Drug Metab Dispos, 2013).

How the values were obtained:
[1] = target: T1, UDP-glucuronosyltransferase 1A10 (Homo sapiens, UniProt Q9HAW8); assay: Drug level assessed as recombinant human C-terminal His-tagged UGT1A10-mediated compound formation from 200 uM estriol after 15 to 60 mins by […] analysis in presence of UDPGA; format: ADME; details: recombinant enzyme
T1 sequence (Q9HAW8 whole entry): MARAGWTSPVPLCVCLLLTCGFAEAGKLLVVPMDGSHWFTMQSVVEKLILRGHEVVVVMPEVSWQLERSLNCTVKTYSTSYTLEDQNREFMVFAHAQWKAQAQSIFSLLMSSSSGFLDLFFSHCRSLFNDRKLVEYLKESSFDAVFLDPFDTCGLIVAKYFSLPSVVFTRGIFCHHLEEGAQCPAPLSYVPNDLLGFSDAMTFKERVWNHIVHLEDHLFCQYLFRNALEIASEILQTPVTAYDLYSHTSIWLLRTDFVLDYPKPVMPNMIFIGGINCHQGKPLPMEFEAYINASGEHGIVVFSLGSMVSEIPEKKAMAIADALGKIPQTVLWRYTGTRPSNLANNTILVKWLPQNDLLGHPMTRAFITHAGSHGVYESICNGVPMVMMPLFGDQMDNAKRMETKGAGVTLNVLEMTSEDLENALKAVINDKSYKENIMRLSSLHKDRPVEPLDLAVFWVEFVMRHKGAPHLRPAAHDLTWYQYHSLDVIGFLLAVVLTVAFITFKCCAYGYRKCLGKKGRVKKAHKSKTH
Method in brief: (§1)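 UGT-enriched insect cell membranes (5 or 50 µg) in 50 mM phosphate pH 7.4, 10 mM MgCl2, 5 mM UDPGA; substrate 200 µM in DMSO (10% final); 15–60 min at 37°C; stopped with perchloric acid, on ice, centrifuged; glucuronides resolved by HPLC. Triplicates, no-UDPGA controls; rates normalized to relative UGT expression; substrate consumption ≤10%.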

[2] = target: T2, UDP-glucuronosyltransferase 2B7 (Homo sapiens, UniProt P16662); assay: Drug level assessed as recombinant human C-terminal His-tagged UGT2B7-mediated compound formation from 200 uM 17-epiestriol after 15 to 60 mins by HPLC analysis in presence of UDPGA; format: ADME; details: recombinant enzyme; method in brief: as §1
T2 sequence (P16662 whole entry): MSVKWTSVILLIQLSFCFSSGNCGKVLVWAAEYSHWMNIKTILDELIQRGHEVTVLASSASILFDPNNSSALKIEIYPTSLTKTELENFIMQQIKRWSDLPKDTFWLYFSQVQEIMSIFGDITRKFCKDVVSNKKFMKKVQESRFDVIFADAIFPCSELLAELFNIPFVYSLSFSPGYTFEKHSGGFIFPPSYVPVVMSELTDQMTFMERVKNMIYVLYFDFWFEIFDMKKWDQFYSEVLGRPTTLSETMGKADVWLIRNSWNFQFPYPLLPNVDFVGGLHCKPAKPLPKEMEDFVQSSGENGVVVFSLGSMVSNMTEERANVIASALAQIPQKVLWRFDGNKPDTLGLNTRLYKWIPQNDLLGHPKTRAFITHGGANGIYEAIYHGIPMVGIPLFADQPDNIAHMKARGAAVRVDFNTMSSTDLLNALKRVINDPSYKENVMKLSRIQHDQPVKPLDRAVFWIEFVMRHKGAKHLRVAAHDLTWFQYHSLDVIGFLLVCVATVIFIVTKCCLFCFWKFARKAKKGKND

UGT2A2 (Homo sapiens) = assay: Drug level assessed as recombinant human C-terminal His-tagged UGT2A2-mediated compound formation from at 200 uM 13-epiestradiol after 15 to 60 mins by HPLC analysis in presence of UDPGA; details: recombinant enzyme
[3] = test system: C[C@]12CC[C@@H]3c4ccc(O)cc4CC[C@H]3[C@@H]1C[C@H](O)[C@@H]2O; assay: Drug metabolism assessed as human UGT1A10 F93G mutant-mediated 16-epiestriol-3-glucuronide formation after 15 to 60 mins by Michaelis-Menten equation analysis in presence of UDPGA; format: ADME
Method in brief: (§2)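 UGT-enriched insect cell membranes (5 or 50 µg) were incubated with 0.2–300 µM aglycone in DMSO (10% final), 5 mM UDPGA, 10 mM MgCl2 and 50 mM phosphate pH 7.4 at 37°C. Reactions were stopped with perchloric acid and glucuronides measured by HPLC. Assays were in triplicate with substrate consumption ≤10%, rates normalized to relative UGT expression, and kinetics fitted to Michaelis-Menten.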

[4] = test system: C[C@]12CC[C@@H]3c4ccc(O)cc4CC[C@H]3[C@@H]1C[C@@H](O)[C@@H]2O; assay: Drug metabolism assessed as human UGT1A10 F93G mutant-mediated estriol-3-glucuronide formation after 15 to 60 mins by Michaelis-Menten equation analysis in presence of UDPGA; format: ADME; method in brief: as §2
[5] = test system: [H][C@@]12CCc3cc(O)ccc3[C@@]1([H])CC[C@]1(C)[C@H](O)[C@H](O)C[C@@]21[H]; assay: Drug metabolism assessed as human UGT1A10 F93G mutant-mediated 17-epiestriol-3-glucuronide formation after 15 to 60 mins by Michaelis-Menten equation analysis in presence of UDPGA; format: ADME; method in brief: as §2
[6] = target: T2, UDP-glucuronosyltransferase 2B7; assay: Drug level assessed as recombinant human C-terminal His-tagged UGT2B7-mediated compound formation from 8 mg 16-epiestriol after 5 hrs by NMR spectroscopic analysis in presence of UDPGA; format: ADME; details: recombinant enzyme
Method in brief: (§3)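 Preparative biosynthesis: 4 mg 17-epiestriol or 8 mg 16-epiestriol with UGT2B7-enriched insect cell homogenate in 50 mM phosphate pH 7.4, 10 mM MgCl2, 50 mM UDPGA, 10% DMSO. Glucuronides fractionated by HPLC (0.1% HCOOH replacing phosphate, UV 280 nm), concentrated, lyophilized, then examined by NMR.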

[7] = target: T1, UDP-glucuronosyltransferase 1A10; assay: Drug level assessed as recombinant human C-terminal His-tagged UGT1A10-mediated compound formation from 200 uM 16-epiestriol after 15 to 60 mins by […] analysis in presence of UDPGA; format: ADME; details: recombinant enzyme; method in brief: as §1
[8] = target: T2, UDP-glucuronosyltransferase 2B7; assay: Drug level assessed as recombinant human C-terminal His-tagged UGT2B7-mediated compound formation from 4 mg 17-epiestriol after 5 hrs by NMR spectroscopic analysis in presence of UDPGA; format: ADME; details: recombinant enzyme; method in brief: as §3
[9] = substrate: C[C@]12CC[C@@H]3c4ccc(O)cc4CC[C@H]3[C@@H]1C[C@H](O)[C@@H]2O; assay: Drug metabolism assessed as recombinant human C-terminal His-tagged UGT1A10-mediated 16-epiestriol-3-glucuronide formation after 15 to 60 mins by Michaelis-Menten equation analysis in presence of UDPGA; format: ADME
Method in brief: (§4)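 For kinetics, the aglycone ranged from 0.2 to 300 μM in DMSO (10% final) with 5 mM UDPGA, 10 mM MgCl₂ and 50 mM phosphate pH 7.4. Enzyme was UGT-enriched insect cell membranes. Incubation was 15–60 min at 37°C, in triplicate, keeping substrate consumption ≤10%. Products were measured by HPLC and fitted to Michaelis-Menten. Rates were normalized to expression level.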

[10] = substrate: C[C@]12CC[C@@H]3c4ccc(O)cc4CC[C@H]3[C@@H]1C[C@@H](O)[C@@H]2O; assay: Drug metabolism assessed as recombinant human C-terminal His-tagged UGT1A10-mediated estriol-3-glucuronide formation after 15 to 60 mins by Michaelis-Menten equation analysis in presence of UDPGA; format: ADME; method in brief: as §4
[11] = substrate: [H][C@@]12CCc3cc(O)ccc3[C@@]1([H])CC[C@]1(C)[C@H](O)[C@H](O)C[C@@]21[H]; assay: Drug metabolism assessed as recombinant human C-terminal His-tagged UGT1A10-mediated 17-epiestriol-3-glucuronide formation after 15 to 60 mins by Michaelis-Menten equation analysis in presence of UDPGA; format: ADME; method in brief: as §2
[12] = substrate: C[C@]12CC[C@@H]3c4ccc(O)cc4CC[C@H]3[C@@H]1C[C@H](O)[C@@H]2O; assay: Drug metabolism assessed as recombinant human C-terminal His-tagged UGT2B7-mediated 16-epiestriol-16-glucuronide formation after 15 to 60 mins by Michaelis-Menten equation analysis in presence of UDPGA; format: ADME; method in brief: as §4
[13] = substrate: C[C@]12CC[C@@H]3c4ccc(O)cc4CC[C@H]3[C@@H]1C[C@@H](O)[C@@H]2O; assay: Drug metabolism assessed as recombinant human C-terminal His-tagged UGT2B7-mediated estriol-16-glucuronide formation after 15 to 60 mins by Michaelis-Menten equation analysis in presence of UDPGA; format: ADME
Method in brief: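 Kinetics with His-tagged UGT-enriched insect-cell membranes (5 or 50 µg): aglycone 0.2–300 µM in 10% DMSO, 5 mM UDPGA, 10 mM MgCl₂, 50 mM phosphate pH 7.4, 15–60 min at 37°C. Substrate consumption kept at or below 10%. Glucuronides quantified by HPLC in triplicate, rates normalized to expression, and data fitted to Michaelis-Menten.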

[14] = substrate: [H][C@@]12CCc3cc(O)ccc3[C@@]1([H])CC[C@]1(C)[C@H](O)[C@H](O)C[C@@]21[H]; assay: Drug metabolism assessed as recombinant human C-terminal His-tagged UGT2B7-mediated 17-epiestriol-16-glucuronide formation after 15 to 60 mins by Michaelis-Menten equation analysis in presence of UDPGA; format: ADME; method in brief: as §2

`C[C@]12CC[C@@H]3c4ccc(O[C@@H]5O[C@H](C(=O)O)[C@@H](O)[C@H](O)[C@H]5O)cc4CC[C@H]3[C@@H]1C[C@@H](O)[C@@H]2O` was tested, and the Drug metabolism [1] was “metabolite_detected”.

`C[C@]12CC[C@@H]3c4ccc(O)cc4CC[C@H]3[C@@H]1C[C@@H](O[C@@H]1O[C@H](C(=O)O)[C@@H](O)[C@H](O)[C@H]1O)[C@@H]2O` was tested, and the Drug metabolism [1] was “metabolite_detected”.

`C[C@]12CC[C@@H]3c4ccc(O)cc4CC[C@H]3[C@@H]1C[C@@H](O[C@@H]1O[C@H](C(=O)O)[C@@H](O)[C@H](O)[C@H]1O)[C@H]2O` was tested, and the Drug metabolism [2] was “metabolite_not_detected”.

In the case of `C[C@@]12CC[C@@H]3c4ccc(O)cc4CC[C@H]3[C@@H]1CC[C@@H]2O[C@@H]1O[C@H](C(=O)O)[C@@H](O)[C@H](O)[C@H]1O`, the Drug metabolism (UGT2A2 (Homo sapiens)) is reported as “metabolite_detected”.

“UDP-glucuronosyltransferase 1A10 (Homo sapiens; F93G)” gave a Km [3] of 186 µM, a Vmax [3] of 0.00225 µmol/min/mg and a Km [4] of 230 µM. It also gave a Vmax [4] of 0.00754 µmol/min/mg, a Km [5] of 51.1 µM and a Vmax [5] of 0.00571 µmol/min/mg.

For `C[C@]12CC[C@@H]3c4ccc(O)cc4CC[C@H]3[C@@H]1C[C@@H](O)[C@@H]2O[C@@H]1O[C@H](C(=O)O)[C@@H](O)[C@H](O)[C@H]1O`, the Drug metabolism [1] was “metabolite_detected”.

With `C[C@]12CC[C@@H]3c4ccc(O)cc4CC[C@H]3[C@@H]1C[C@H](O)[C@@H]2O[C@@H]1O[C@H](C(=O)O)[C@@H](O)[C@H](O)[C@H]1O` the Drug metabolism [6] was “metabolite_detected” and the Drug metabolism [7] was “metabolite_detected”.

For `C[C@]12CC[C@@H]3c4ccc(O)cc4CC[C@H]3[C@@H]1C[C@H](O[C@@H]1O[C@H](C(=O)O)[C@@H](O)[C@H](O)[C@H]1O)[C@@H]2O`, the Drug metabolism [6] was “metabolite_detected” and the Drug metabolism [7] was “metabolite_detected”.

`C[C@]12CC[C@@H]3c4ccc(O[C@@H]5O[C@H](C(=O)O)[C@@H](O)[C@H](O)[C@H]5O)cc4CC[C@H]3[C@@H]1C[C@H](O)[C@@H]2O` was tested, and the Drug metabolism [7] was “metabolite_detected”.

In the case of `C[C@]12CC[C@@H]3c4ccc(O)cc4CC[C@H]3[C@@H]1C[C@@H](O)[C@H]2O[C@@H]1O[C@H](C(=O)O)[C@@H](O)[C@H](O)[C@H]1O`, the Drug metabolism [2] is reported as “metabolite_detected” and the Drug metabolism [8] is reported as “metabolite_detected”.

In the case of `C[C@]12CC[C@@H]3c4ccc(O[C@@H]5O[C@H](C(=O)O)[C@@H](O)[C@H](O)[C@H]5O)cc4CC[C@H]3[C@@H]1C[C@@H](O)[C@H]2O`, the Drug metabolism [2] is reported as “metabolite_detected”.

B1: UDP-glucuronosyltransferase 1A10 (Homo sapiens) (protein)
chain: T1 sequence (Q9HAW8 whole entry)
B1 gave a Km [9] of 59.8 µM, a Vmax [9] of 0.0077 µmol/min/mg and a Km [10] of 68.4 µM. It also gave a Vmax [10] of 0.0012 µmol/min/mg, a Km [11] of 337 µM and a Vmax [11] of 0.000958 µmol/min/mg.

B2: UDP-glucuronosyltransferase 2B7 (Homo sapiens) (protein)
chain: T2 sequence (P16662 whole entry)
With B2 the Km [12] was 38.4 µM, the Vmax [12] was 0.00387 µmol/min/mg and the Km [13] was 10.3 µM. For the same molecule, the Vmax [13] was 0.00151 µmol/min/mg, the Km [14] was 0.6 µM and the Vmax [14] was 0.00082 µmol/min/mg.
